T cell HTS – modulates CD8 T cell binding to vesicles. 2C CD8+ T cell-vesicle binding, flow cytometry; stronger effect = lower value. response (vesicle binding), % at 7 µM. 330,000 compounds, 0.068% hits. AID 2052;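 active = response, share of CD8 T cells binding vesicles, and their 90th percentile fluorescence all below set limits, cut at about 80% in these data, passing the limit was not always enough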;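 note: values below 100% mean blocked vesicle binding to the CD8+ T cells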
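Incubation: binding step 1.5 h, 37 °C, antibody labelling 20 min, ice; system: murine 2C transgenic CD8+ T lymphocytes; technique: cytometric PE anti-B7-1 and Alexa647 anti-CD8 signals after 1% paraformaldehyde fixation; also added: QL9-charged Drosophila Ld/ICAM-1/B7-1 vesicles; control set: naked versus QL9-loaded vesicles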
NLRP3 yeast inh – inhibitors of NALP3 inflammasome in yeast. 330,000 compounds, 0.39% hits. inhibition, % at 10 µM. AID 2825. Yeast reconstituted NLRP3/ASC/caspase-1, beta-gal luminescence, 24 h;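 active = inhibition of 50% or more; inactive = inhibition below 50%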;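 note: plate controls were induced DMSO wells for no effect and uninduced yeast grown without galactose for full effect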
NALP1 inh – NALP1 inhibition; inhibition, % at 10 µM; AID 2071; S. cerevisiae NALP1/ASC/caspase-1 growth, X-gal OD620, 72 h; 280,000 compounds, 0.61% hits; in the data active = inhibition mostly above about 24%, no sharp cut-off; inactive = mostly below about 32%
A1 inh – inhibitors of the anti-apoptotic protein A1, read as caspase activation; caspase activation, % (test concentration not listed); MEF A1-2A-BIM cells, Caspase-Glo 3/7 luminescence, 3 h; percent of clofoctol response, vehicle zero; AID 2462; 330,000 compounds, 0.066% hits;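 active = over half of replicate activation scores above 10%, or exactly half above 10 with the replicate mean above 10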
An asterisk follows results filed as active; i = inactive; . = no result given; ! = repeats disagree. Sampled rows, rich in hits. Any-hit rate of the full collection: about 1%.

SMILES | T cell HTS | NLRP3 yeast inh | NALP1 inh | A1 inh
Cc1ccc(C2=N/C(=C\N3CCCCC3)C(=O)O2)cc1 | 276.5 | 29.9 | 37.7* | 0.2
CC(Oc1cccc(Cl)c1)C(=O)Nc1ccc(S(=O)(=O)N(C)C2CCN(C)CC2)cc1 (stereo not given) | 671.5 | 17.6 | . | 0.0
Cc1nn(Cc2c(F)c(F)c(F)c(F)c2F)c(C)c1NC(=O)c1nn(C)c(C)c1Br | 222.8 | 1.3 | 13.5 | -0.1
NC(=O)CC(NC(=O)c1ccc(Br)cc1)c1ccc(NC2CCCCCCC2)c([N+](=O)[O-])c1 (stereo not given) | 496.2 | 19.7 | 21.4 | -0.6
O=[N+]([O-])c1ccc(N2CCCCC2)cc1N1CCOCC1 | 218.8 | 19.9 | 3.3 | 0.0
COc1ccc(OC)c(NC(=O)Cc2coc3ccc(C)cc23)c1 | 730.9 | 44.9 | 7.6 | 0.7
Cc1[nH]n(-c2ccccc2)c(=O)c1C(C[N+](=O)[O-])c1ccc(Cl)cc1 (stereo not given) | 228.8 | 17.4 | 107.8* | -0.2
O=S(=O)(Nc1nccs1)c1ccc(F)cc1 | 657.2 | 7.2 | 27.4* | 0.6
O=C(NCc1ccco1)c1ccc(Oc2ccccc2)cc1 | 774.9 | 34.9 | 40.0* | -0.9
CN(CCCS(=O)(=O)[O-])c1ccc(/C=C/c2ccc3ccccc3[n+]2C)cc1 | 169.9 | 2.1 | 14.4 | 0.4
CCC[C@@H]1CCCO[C@@](C(=O)NCc2ccccn2)(C(F)(F)F)C1 | 549.7 | 2.7 | . | -0.3
CN(Cc1ccccc1)C1(CNC(=O)CCC(F)(F)F)Cc2ccccc2C1 | 288.1 | 4.2 | 22.2 | -0.4
O=c1[nH]c2ccccc2n1Cc1ccccc1 | 766.9 | 13.8 | 21.0 | -0.1
COc1ccc(C(=O)NNC(=O)CSc2nnnn2C)cc1 | 61.7* | -5.6 | 5.5 | 0.2
O=C(O)C1CSC(c2ccc3c(c2)OCO3)N1 (stereo not given) | 363.8 | -0.5 | . | 0.0
CCc1ccc2c(c1)cc(CN(C(=S)Nc1ccccc1C)C1CC1)c1nnnn12 | 328.9 | 2.3 | 24.7 | 1.0
Cc1ccccc1C(=O)N1CCC(C(=O)OCc2ccccn2)CC1 | 486.7 | -4.8 | . | 0.0
CS(=O)(=O)Nc1nnc(Cc2ccccc2)s1 | 271.8 | 12.3 | -79.9 | -0.1
Oc1c(CN2CCN(c3ccccn3)CC2)cc(Cl)c2cccnc12 | 223.8 | 37.1 | 79.2* | -0.1
Cc1ccc(N2CC(O)=C(c3nc4ccccc4c(=O)[nH]3)C2=N)cc1C | 182.5 | 39.8 | -3.6 | 0.2
COC(=O)c1cc(CSc2nc3ccccc3c(=O)n2C)oc1C | 308.0 | 23.2 | 24.2* | 0.8
CSCc1ccc(C(=O)NC2CC(C)(C)Cc3c2cnn3-c2ccc(F)cc2)o1 (stereo not given) | 292.6 | 3.9 | -8.6 | 0.6
CCN(CC)C(=O)c1cc([N+](=O)[O-])cc2c1-c1ccc([N+](=O)[O-])cc1C2=C(C#N)C#N | 397.2 | 11.2 | -2.7 | 0.2
C(=C\c1ccco1)/C=N/n1cnnc1 | 144.7 | -3.2 | 21.5* | 0.6
COc1ccc2nc3n(c(=O)c2c1)-c1cc(Cl)ccc1C(=O)NC3Cc1ccccc1 (stereo not given) | 267.9 | 13.8 | . | 0.3
SMILES | T cell HTS | NLRP3 yeast inh | NALP1 inh | A1 inh
Cc1ccc(C2(C)NC(=O)N(Cc3c(C)noc3C)C2=O)cc1 (stereo not given) | 128.6 | 5.0 | 19.4* | 0.5
COc1ccc(CCC(=O)Nc2ccc(OC)c(S(=O)(=O)N3CCCCC3)c2)cc1 | 109.3 | 5.1 | . | 0.8
CCCCc1cc(=O)oc2c(CN(CC)CC)c(O)c(Cl)cc12 | 264.5 | 0.3 | 4.3 | -0.4
COc1ccccc1CCCNC(=O)C1CCC(=O)N(Cc2ccccc2F)C1 (stereo not given) | 259.5 | 13.3 | 24.4 | 8.6*
C=CC[C@H](CC(=O)OC(C)(C)C)C(=O)OC[C@@H]1CCCN1C(=O)[C@@H](CC=C)CC(=O)NCCO | 641.0 | 14.6 | . | -1.6
COc1ccccc1NC(=O)CSC1CC(=O)N(c2ccc3c(c2)OCO3)C1=O (stereo not given) | 553.8 | 24.6 | 30.6* | -0.4
Cc1[nH]n(-c2ccccc2)c(=O)c1C(C[N+](=O)[O-])c1ccc(F)cc1 (stereo not given) | 200.6 | 30.8 | 108.8* | -0.1
O=S(=O)(Nc1ccc2c(c1)OCCO2)c1cccc2nsnc12 | 446.6 | 16.8 | 31.2* | 0.2
CN(C)c1ccc(N=Cc2nc(-c3ccccc3)oc2OC(=O)c2ccccc2)cc1 | 5.7* | 12.2 | 0.9 | -4.4
CCOc1ccc(NC(=S)NC(=O)/C=C/c2ccc(C)cc2)c([N+](=O)[O-])c1 | 429.1 | 32.5 | 5.3 | 17.4*
CCOc1ccc(NC(=O)COC(=O)C2C3CC4OC(=O)C2C4C3)cc1 (stereo not given) | 472.2 | 24.4 | 12.6 | 0.4
O=C(CSc1nc2ccccc2c(=O)n1CCCN1CCOCC1)NC12CC3CC(CC(C3)C1)C2 | 445.2 | 9.9 | 34.5* | -0.2
O=C(c1cc2ccccn2n1)N1CCN(Cc2ccccc2)CC1 | 621.0 | 27.2 | 33.7* | -0.3
Cn1nc(C(=O)Nc2cccc(S(N)(=O)=O)c2)c2ccccc2c1=O | 478.5 | 8.0 | 40.4* | -0.4
CCOC(=O)/C=C/C(=O)Nc1nccs1 | 221.9 | 18.4 | 45.8* | 0.0
CC(=O)c1c(C)[nH]c(C(=O)OCC(=O)c2ccc(C)s2)c1C | 424.3 | 2.2 | . | 1.1
O=C(COC(=O)C1C2CC3OC(=O)C1C3C2)Nc1cccc(Cl)c1 (stereo not given) | 337.5 | 11.4 | 20.5 | 0.0
COc1ccc(CCNC(=O)CN(Cc2ccc(Cl)cc2)S(C)(=O)=O)cc1OC | 122.3 | 1.1 | 28.5* | 0.3
COc1cccc(C(=O)OCC(=O)N2CCC(Cc3ccccc3)CC2)c1OC | 803.1 | 5.0 | . | -0.7
CC1CCCCC1NC(=O)C1CCN(S(=O)(=O)c2ccc3c(c2)CCC(=O)N3)CC1 (stereo not given) | 388.2 | 9.9 | 32.3* | 0.4
CCCCN(Cc1ccco1)C(=O)C1CCCN(c2ncnc3c2nc2n3CCCCC2)C1 (stereo not given) | 201.6 | 9.5 | -8.2 | 1.5
CC(C)(C)c1ccc2c(c1)OC(C(=O)N/N=C\c1ccc[nH]1)CO2 (stereo not given) | 255.4 | 10.1 | -25.0 | 24.2*
CCN1/C(=C/c2ccc3cc(C)ccc3[n+]2CC)Sc2cc(C)c(C)cc21 | . | 23.9 | 14.8 | .
CCn1c(NCc2ccco2)nc2ccccc21 | 303.1 | -2.4 | 23.9* | -0.1
COc1ccc(-c2cc3cc(-c4cc(OC)c(OC)c(OC)c4)ccc3o2)cc1 | 462.3 | 7.0 | . | 0.1
SMILES | T cell HTS | NLRP3 yeast inh | NALP1 inh | A1 inh
CC[C@@]1(C(=O)OC)N[C@H](CN(C)S(=O)(=O)c2ccc(C(F)(F)F)cc2)[C@@H]2C(=O)N(C)C(=O)[C@@H]21 | 197.5 | 8.6 | . | .
COc1ccc(S(=O)(=O)NCCSCc2ccco2)cc1 | 334.6 | 5.4 | 34.5* | -0.3
O=C(c1ccccc1)N1CCN(C(=O)c2nn3c(C(F)(F)F)cc(-c4ccccc4)nc3c2Br)CC1 | 318.4 | 6.4 | 18.4 | 0.9
COCCNC(=O)/C(C#N)=C/c1cn(CC(=O)NCc2ccco2)c2ccccc12 | 359.2 | 11.0 | -8.9 | 0.7
CN(CC(=O)Nc1ncn[nH]1)S(=O)(=O)c1cc(Cl)ccc1Cl | 211.7 | 7.0 | 4.6 | -1.0
CC(Oc1ccc(Cl)cc1Cl)C(=O)NCCCN1CCOCC1 (stereo not given) | 657.2 | 19.4 | 41.2* | -0.1
Cc1c(-c2ccc(F)cc2)[n+](=O)c(-c2ccc(F)cc2)c(C)n1[O-] | 870.5 | 19.7 | 41.9* | 0.3
CC(C)CCNC(=O)C(=O)Nc1ccc2c(c1)N(S(=O)(=O)c1cccs1)CCC2 | i | 0.0 | . | 0.3
COC(=O)CSc1nnc(CNS(=O)(=O)c2ccc(C)cc2)n1C | 319.6 | 14.6 | 36.5* | 0.4
CCN1CCc2c(OCC(=O)Nc3cccc(C)c3C)cccc2C1=O | 66.6* | 3.1 | -0.5 | 0.2
